According to ChEMBL document CHEMBL1153726, “Synthesis and anticancer activity of sclerophytin-inspired hydroisobenzofurans” (Bioorg Med Chem Lett, 2009):

What was measured:
Format in all cases: functional
[1] = Growth inhibition of human […] cells after 96 hrs by MTT assay
Outline: (§1)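 Tested in the NCI 60-cell-line panel in five-dose format; GI50 and LC50 values reported for each cell line.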

M14 = assay: Growth inhibition of human M14 cells at 10 nM after 96 hrs by MTT assay; set-up: scale not given: the % may be the effect or the level left
HT-29 [2] = assay: Growth inhibition of human HT-29 cells at 10 nM after 96 hrs by MTT assay; set-up: scale not given: the % may be the effect or the level left
SF-539 = assay: Growth inhibition of human SF539 cells at 100 nM after 96 hrs by MTT assay; set-up: scale not given: the % may be the effect or the level left
SW-620 = assay: Growth inhibition of human SW620 cells at 100 nM after 96 hrs by MTT assay; set-up: scale not given: the % may be the effect or the level left
HOP-62 [3] = assay: Growth inhibition of human HOP62 cells at 10 uM after 96 hrs by MTT assay; set-up: scale not given: the % may be the effect or the level left
HCT-116 [4] = assay: Growth inhibition of human HCT116 cells at 1 uM after 96 hrs by MTT assay; set-up: scale not given: the % may be the effect or the level left
HCT-116 [5] = assay: Growth inhibition of human HCT116 cells at 10 nM after 96 hrs by MTT assay; set-up: scale not given: the % may be the effect or the level left
SNB-75 = assay: Growth inhibition of human SNB75 cells after 96 hrs by MTT assay; conditions: SNB-75, 96 h; outline: as §1
BT-549 [6] = assay: Growth inhibition of human BT549 cells at 10 nM after 96 hrs by MTT assay; set-up: scale not given: the % may be the effect or the level left
HOP-62 [7] = assay: Growth inhibition of human HOP62 cells at 10 nM after 96 hrs by MTT assay; set-up: scale not given: the % may be the effect or the level left
[8] = Growth inhibition of human RPMI8266 cells at 1 nM after 96 hrs by MTT assay; set-up: scale not given: the % may be the effect or the level left
Malme-3M = assay: Growth inhibition of human MALME-3M cells at 1 nM after 96 hrs by MTT assay; set-up: scale not given: the % may be the effect or the level left
MDA-MB-435 = assay: Growth inhibition of human MDA-MB-435 cells at 100 nM after 96 hrs by MTT assay; set-up: scale not given: the % may be the effect or the level left
EKVX = assay: Growth inhibition of human EKVX cells at 10 nM after 96 hrs by MTT assay; set-up: scale not given: the % may be the effect or the level left
DU-145 = assay: Growth inhibition of human DU145 cells at 1 uM after 96 hrs by MTT assay; set-up: scale not given: the % may be the effect or the level left
HT-29 [9] = assay: Growth inhibition of human HT-29 cells after 96 hrs by MTT assay; conditions: HT-29, 96 h
Outline: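 Run in the NCI 60 human tumour cell line panel as a five-dose assay. GI50 and LC50 were reported for each cell line.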

NCI-H226 = assay: Growth inhibition of human NCI-H226 cells at 10 uM after 96 hrs by MTT assay; set-up: scale not given: the % may be the effect or the level left
OVCAR-3 = assay: Growth inhibition of human OVCAR-3 cells at 1 nM after 96 hrs by MTT assay; set-up: scale not given: the % may be the effect or the level left
UO-31 = assay: Growth inhibition of human UO31 cells at 100 nM after 96 hrs by MTT assay; set-up: scale not given: the % may be the effect or the level left
BT-549 [10] = assay: Growth inhibition of human BT549 cells after 96 hrs by MTT assay; conditions: BT-549, 96 h
[11] = read-out: Log10LC50 (converted)
[12] = read-out: Log10GI50 (converted)

C=C(C)[C@H]1CC=C(C)C2=CO[C@@H](c3ccccc3F)[C@@H]21
CC50 [1, 11]: 9.33 µM | TGI ([1]; read-out: Log10TGI (converted)): 2 µM | TGI ([1]; read-out: TGI): 2.01 µM | Activity (M14): 89% | Activity (HT-29 [2]): 92% | Activity (SF-539): 84% | Activity (SW-620): 101% | Activity (HOP-62 [3]): 108.33% | Activity (HCT-116 [4]): 15% | Activity (HCT-116 [5]): 88% | GI50 (SNB-75; read-out: GI50): 4.94 µM | LC50 (SNB-75; read-out: LC50): 56.9 µM | GI50 (SNB-75; [12]): 4.9 µM | LC50 (SNB-75; [11]): 57.5 µM | TGI (SNB-75; read-out: Log10TGI (converted)): 20.4 µM | TGI (SNB-75; read-out: TGI): 20.5 µM | Activity (BT-549 [6]): 84% | Activity (HOP-62 [7]): 97% | Activity [8]: 78% | Activity (Malme-3M): 97% | Activity (MDA-MB-435): 84% | Activity (EKVX): 93% | Activity (DU-145): 37% | GI50 (HT-29 [9]; read-out: GI50): 3.41 µM | LC50 (50% lethal concentration) (HT-29 [9]; read-out: LC50): 43.2 µM | GI50 (HT-29 [9]; [12]): 3.39 µM | LC50 (50% lethal concentration) (HT-29 [9]; [11]): 43.7 µM | TGI (HT-29 [9]; read-out: Log10TGI (converted)): 15.5 µM | TGI (HT-29 [9]; read-out: TGI): 15.6 µM | Activity (NCI-H226): 98.1% | Activity (OVCAR-3): 88% | Activity (UO-31): 81% | GI50 (BT-549 [10]; read-out: GI50): 1.72 µM | CC50 (BT-549 [10]; read-out: LC50 (the source's name)): 34 µM | GI50 (BT-549 [10]; [12]): 1.7 µM | CC50 (BT-549 [10]; [11]): 33.9 µM | TGI (BT-549 [10]; read-out: Log10TGI (converted)): 8.32 µM | TGI (BT-549 [10]; read-out: TGI): 8.37 µM
